pIC50: −log10 of the molar value.
Key:
Mus musculus [1] = experiment: Increase in life span of mice bearing L1210 leukemia after administration of 25 […] compound; format: functional
How it was run: (§1)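 In vivo antitumor test in mice bearing L1210 leukemia, read out as increase in life span (ILS). Body weight was monitored. The optimal dose was defined as the dose giving the best antitumor efficacy with body weight loss ≤15%.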

Mus musculus [2] = experiment: Number of mice bearing L1210 leukemia that survived after 30 days, after administration of 70 […] compound; format: functional; how it was run: as §1
Mus musculus [3] = experiment: Number of mice surviving on day 180 treated with 100 […] compound; 4/8; format: functional, organism-based
Mus musculus [4] = experiment: Weight change in mice bearing L1210 leukemia after administration of 70 […] compound; format: functional
Mus musculus [5] = experiment: Number of mice bearing L1210 leukemia that survived after 30 days, after administration of 42 µg/kg compound
Mus musculus [6] = experiment: Number of mice bearing L1210 leukemia that survived after 30 days, after administration of 25 […] compound; format: functional; how it was run: as §1
Mus musculus [7] = experiment: Increase in life span of mice bearing L1210 leukemia after administration of 42 […] compound; format: functional; how it was run: as §1
Mus musculus [8] = experiment: Increase in life span of mice bearing L1210 leukemia after administration of 70 […] compound; toxic; format: functional, organism-based; set-up: dose 70 […]
Mus musculus [9] = experiment: Weight change in mice bearing L1210 leukemia after administration of 42 […] compound; format: functional
L1210 = experiment: Compound was tested in vitro against L1210 leukemia cells; format: functional, cell-based; conditions: Mus musculus
How it was run: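 L1210 murine leukemia cells exposed to drug for 48 h; IC50 reported in nM.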

Mus musculus [10] = experiment: Weight change in mice bearing L1210 leukemia after administration of 25 […] compound; format: functional
Mus musculus [11] = experiment: Days until first mouse died treated with 100 […] compound; format: functional
How it was run: (§2)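 Delayed-toxicity study in non-tumor-bearing BDF1 mice: single ip dose given on day 0, then animals observed for up to 180 days. Recorded the day the first mouse died and the number of mice alive on day 180, with 6–8 mice per group.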

Mus musculus [12] = experiment: Number of mice surviving on day 180 treated with 100 […] compound; 2/8; format: functional, organism-based; how it was run: as §2
Mus musculus [13] = experiment: Increase in life span of mice bearing L1210 leukemia after administration of 70 mg/kg compound; format: functional; how it was run: as §1
Mus musculus [14] = experiment: Number of mice bearing L1210 leukemia that survived after 30 days, after administration of 1000 […] compound; format: functional; how it was run: as §1
Mus musculus [15] = experiment: Days until first mouse died treated with 1000 […] compound; format: functional; how it was run: as §2
Mus musculus [16] = experiment: Weight change in mice bearing L1210 leukemia after administration of 250 […] compound; format: functional
Mus musculus [17] = experiment: Weight change in mice bearing L1210 leukemia after administration of 1000 […] compound; format: functional
Mus musculus [18] = experiment: Number of mice bearing L1210 leukemia that survived after 30 days, after administration of 250 […] compound; format: functional; how it was run: as §1
Mus musculus [19] = experiment: Increase in life span of mice bearing L1210 leukemia after administration of 250 […] compound; format: functional; how it was run: as §1
Mus musculus [20] = experiment: Increase in life span of mice bearing L1210 leukemia after administration of 1000 […] compound; format: functional; how it was run: as §1
Mus musculus [21] = experiment: Weight change in mice bearing L1210 leukemia after administration of 500 […] compound; format: functional
Mus musculus [22] = experiment: Days until first mouse died treated with 2000 […] compound; format: functional; how it was run: as §2
Mus musculus [23] = experiment: Number of mice surviving on day 180 treated with 2000 […] compound; 0/6; format: functional, organism-based
Mus musculus [24] = experiment: Increase in life span of mice bearing L1210 leukemia after administration of 500 […] compound; format: functional; how it was run: as §1
Mus musculus [25] = experiment: Number of mice bearing L1210 leukemia that survived after 30 days, after administration of 500 µg/kg compound
Mus musculus [26] = experiment: Number of mice bearing L1210 leukemia that survived after 30 days, after administration of 45 µg/kg compound
Mus musculus [27] = experiment: Increase in life span of mice bearing L1210 leukemia after administration of 100 […] compound; format: functional; how it was run: as §1
Mus musculus [28] = experiment: Number of mice surviving on day 180 treated with 100 […] compound; 8/8; format: functional, organism-based
Mus musculus [29] = experiment: Increase in life span of mice bearing L1210 leukemia after administration of 67 […] compound; format: functional; how it was run: as §1
Mus musculus [30] = experiment: Weight change in mice bearing L1210 leukemia after administration of 100 […] compound; format: functional
Mus musculus [31] = experiment: Weight change in mice bearing L1210 leukemia after administration of 67 […] compound; format: functional
Mus musculus [32] = experiment: Days until first mouse died treated with 100 […] compound; no death; format: functional, organism-based
Mus musculus [33] = experiment: Number of mice bearing L1210 leukemia that survived after 30 days, after administration of 67 […] compound; format: functional; how it was run: as §1
Mus musculus [34] = experiment: Number of mice bearing L1210 leukemia that survived after 30 days, after administration of 100 […] compound; format: functional; how it was run: as §1
Mus musculus [35] = experiment: Weight change in mice bearing L1210 leukemia after administration of 45 […] compound; format: functional
Mus musculus [36] = experiment: Increase in life span of mice bearing L1210 leukemia after administration of 45 […] compound; format: functional; how it was run: as §1

CC(=O)Nc1ccc2oc(C(=O)Nc3ccc4[nH]c(C(=O)N5C[C@@H](CCl)c6c5cc(O)c5ccccc65)cc4c3)cc2c1
ILS at 25 mg/kg (Mus musculus [1]): 120% | Survivors (Mus musculus [2]): 0 | No. of mice (Mus musculus [3]): Mice surviving 4/8 | Weight change (Mus musculus [4]): -18% | Survivors (Mus musculus [5]): 0 | Survivors (Mus musculus [6]): 1 | ILS at 42 mg/kg (Mus musculus [7]): 67% | ILS (Mus musculus [8]): Toxic | Weight change (Mus musculus [9]): -7% | pIC50 (L1210): 9.19 | Weight change (Mus musculus [10]): 12% | Days (Mus musculus [11]): 8

CC(=O)Nc1ccc2[nH]c(C(=O)Nc3ccc4[nH]c(C(=O)N5C[C@@H](CCl)c6c5cc(O)c5ccccc65)cc4c3)cc2c1
ILS at 25 mg/kg (Mus musculus [1]): 173% | Survivors (Mus musculus [2]): 0 | No. of mice (Mus musculus [12]): Mice surviving 2/8 | Weight change (Mus musculus [4]): -6% | Survivors (Mus musculus [5]): 0 | Survivors (Mus musculus [6]): 1 | ILS at 42 mg/kg (Mus musculus [7]): 133% | Weight change (Mus musculus [9]): 5% | pIC50 (L1210): 8.92 | ILS (Mus musculus [13]): 80% | Weight change (Mus musculus [10]): 7% | Days (Mus musculus [11]): 49

CC(=O)Nc1cc(C(=O)Nc2cc(C(=O)N3CC(CCl)c4c3cc(O)c3ccccc43)n(C)c2)n(C)c1 (racemic)
Survivors (Mus musculus [14]): 0 | Days (Mus musculus [15]): 60 | Weight change (Mus musculus [16]): 7% | Weight change (Mus musculus [17]): -6% | Survivors (Mus musculus [18]): 0 | ILS at 250 mg/kg (Mus musculus [19]): 31% | ILS at 1000 mg/kg (Mus musculus [20]): 77% | pIC50 (L1210): 7.36 | Weight change (Mus musculus [21]): 5% | Days until first death (Mus musculus [22]): 29 days | No. of mice (Mus musculus [23]): Mice surviving 0/6 | ILS at 500 mg/kg (Mus musculus [24]): 31% | Survivors (Mus musculus [25]): 0

O=C(Nc1ccc2[nH]c(C(=O)N3CC(CCl)c4c3cc(O)c3ccccc43)cc2c1)c1cc2cc(F)ccc2[nH]1 (racemic)
Survivors (Mus musculus [26]): 0 | ILS at 100 mg/kg (Mus musculus [27]): 158% | No. of mice (Mus musculus [28]): Mice surviving 8/8 | ILS at 67 mg/kg (Mus musculus [29]): 160% | Weight change (Mus musculus [30]): -7% | Weight change (Mus musculus [31]): -2% | pIC50 (L1210): 9.54 | Days (Mus musculus [32]): No death | Survivors (Mus musculus [33]): 0 | Survivors (Mus musculus [34]): 0 | Weight change (Mus musculus [35]): 2% | ILS at 45 mg/kg (Mus musculus [36]): 137%

CC(=O)Nc1ccc2oc(C(=O)Nc3ccc4[nH]c(C(=O)N5CC(CCl)c6c5cc(O)c5ccccc65)cc4c3)cc2c1 (racemic)
pIC50 (L1210): 8.92

Source: ChEMBL document CHEMBL1136807, “CC-1065 analogues bearing different DNA-binding subunits: synthesis, antitumor activity, and preliminary toxicity study” (J Med Chem, 2003)
